Measured values from ChEMBL document CHEMBL5705889, “Novel mutant-selective EGFR kinase inhibitors against EGFR T790M” (Nature, 2009).
The source made the active and inactive calls. The calls are words filed in the database; no cut-off is given here.

How the values were obtained:
[1] = test system: BaF3; assay: cells; format: functional, cell-based; conditions: Mus musculus, BaF3, 72 h
[2] = target: NUAK family SNF1-like kinase 1 (Homo sapiens, UniProt O60285); assay: Binding affinity to ARK5 (unknown origin) assessed as dissociation constant
[3] = AUC(0 to infinity) in mouse at 10 mg/kg, po administered as single dose; format: ADME, organism-based; conditions: in vivo
[4] = target: Tyrosine-protein kinase ITK/TSK (Homo sapiens, UniProt Q08881); assay: Binding affinity to ITK (unknown origin) assessed as dissociation constant
[5] = Drug concentration in mouse plasma at 1 mg/kg, iv administered as single dose and measured after 2 hrs; format: ADME, organism-based
[6] = cells; format: functional, cell-based; conditions: Homo sapiens, Gefitinib-resistant PC9, 72 h
[7] = target: Tyrosine-protein kinase Tec (Homo sapiens) (UniProt P42680); assay: Inhibition of TEC (unknown origin)
[8] = Oral bioavailability in mouse at 10 mg/kg administered as single dose; format: ADME, organism-based; conditions: in vivo
[9] = test system: Mus musculus; assay: Invivo antitumor activity in transgenic mouse harboring EGFR L858R/T790M mutant assessed as remodelling/scarring at 25 mg/kg administered via gavage for 2 weeks by H&E staining based analysis; format: functional, organism-based
In short: (§1)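 EGFR-TL (L858R/T790M) or exon19 deletion-T790M (TD) inducible bitransgenic mice dosed by oral gavage daily at 25 mg/kg; vehicle 10% 1-methyl-2-pyrrolidinone:90% PEG-300. Tumors followed by MRI; lung histology by standard protocols.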

[10] = Toxicity in mouse harboring EGFR del E746_A750/T790M mutant assessed as effect on total white blood cell count at 25 mg/kg administered via gavage for 2 weeks; format: organism-based; conditions: in vivo, po, 336 h
In short: (§2)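 Inducible bitransgenic tumor mice gavaged daily, 25 mg/kg, vehicle NMP (10% 1-methyl-2-pyrrolidinone, 90% PEG-300), compared against vehicle-treated mice; weight, serum creatine and total white blood cell count monitored during the study.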

[11] = test system: Mus musculus; assay: Invivo antitumor activity in transgenic mouse harboring EGFR L858R/T790M mutant assessed as increase in fibrosis at 25 mg/kg administered via gavage for 2 weeks by H&E staining based analysis; format: functional, organism-based
In short: as §1

[12] = test system: Mus musculus; assay: In vivo inhibition of AKT phosphorylation in transgenic mouse harboring EGFR L858R/T790M mutant at 2.5 to 25 mg/kg administered as two doses separated by 16 hours by immunoblot analysis; format: functional, organism-based; conditions: dose 2.5-25 mg/kg
[13] = test system: NCI-H3255; assay: Antiproliferative activity against human NCI-H3255 cells harboring EGFR L858R mutant assessed as inhibition of cell growth incubated for 72 hrs by MTS assay; format: functional, cell-based; conditions: NCI-H3255, 72 h
[14] = Drug concentration in mouse plasma at 1 mg/kg, iv administered as single dose and measured after 1 hrs; format: ADME, organism-based
[15] = target: Tyrosine-protein kinase Blk (Homo sapiens, UniProt P51451); assay: Binding affinity to BLK (unknown origin) assessed as dissociation constant
[16] = Clearance in mouse at 1 mg/kg, iv administered as single dose; format: ADME, organism-based; conditions: in vivo
[17] = Drug concentration in mouse plasma at 1 mg/kg, iv administered as single dose and measured after 4 hrs; format: ADME, organism-based
[18] = Drug concentration in mouse plasma at 10 mg/kg, po administered as single dose and measured after 0.5 hrs; format: ADME, organism-based
[19] = Toxicity in mouse harboring EGFR del E746_A750/T790M mutant assessed as effect on body weight at 25 mg/kg administered via gavage for 2 weeks; format: organism-based; conditions: in vivo, po, 336 h
In short: as §2

[20] = AUC(0 to t) in mouse at 1 mg/kg, iv administered as single dose; format: ADME, organism-based; conditions: in vivo
[21] = test system: Mus musculus; assay: Invivo antitumor activity in transgenic mouse harboring EGFR del19/T790M mutant assessed as decrease in cellularity at 25 mg/kg administered via gavage for 2 weeks by H&E staining based analysis; format: functional, organism-based
In short: as §1

[22] = cells; format: functional, cell-based; conditions: Homo sapiens, HCC827 Gefitinib-resistant (GR) cell, 72 h
[23] = Cmax in mouse at 10 mg/kg, po administered as single dose; format: ADME, organism-based; conditions: in vivo
[24] = Drug concentration in mouse plasma at 10 mg/kg, po administered as single dose and measured after 24 hrs; format: ADME, organism-based
[25] = test system: Mus musculus; assay: In vivo antitumor activity in transgenic mouse harboring EGFR delE746_A750/T790M mutant assessed as increase in TUNEL positive cells at 25 mg/kg administered via gavage for 2 weeks by immunohistochemical analysis; format: functional, organism-based
In short: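 Transgenic EGFR T790M mutant mice were given daily gavage at 25mg/kg in 10% 1-methyl-2-pyrrolidinone:90% PEG-300 vehicle, alongside vehicle-alone controls. Tumor tissue was immunostained by standard protocols, and TUNEL-positive and Ki67-positive cells were counted.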

[26] = test system: Mus musculus; assay: In vivo inhibition of AKT phosphorylation in transgenic mouse harboring EGFR del E746_A750/T790M mutant at 2.5 to 25 mg/kg administered as two doses separated by 16 hours by immunoblot analysis; format: functional, organism-based; conditions: dose 2.5-25 mg/kg
[27] = Tmax in mouse at 10 mg/kg, po administered as single dose; format: ADME, organism-based; conditions: in vivo
[28] = target: Receptor-type tyrosine-protein kinase FLT3 (Homo sapiens, UniProt P36888, D835Y); assay: Binding affinity to FLT3 D835Y mutant (unknown origin) assessed as dissociation constant
[29] = target: Serine/threonine-protein kinase PLK4 (Homo sapiens, UniProt O00444); assay: Binding affinity to PLK4 (unknown origin) assessed as dissociation constant
[30] = Toxicity in mouse harboring EGFR del E746_A750/T790M mutant assessed as effect on serum creatine level at 25 mg/kg administered via gavage for 2 weeks; format: organism-based; conditions: in vivo, po, 336 h
In short: as §2

[31] = target: Cytoplasmic tyrosine-protein kinase BMX (Homo sapiens) (UniProt P51813); assay: Binding affinity to BMX (unknown origin)
[32] = Half-life in mouse at 1 mg/kg, iv administered as single dose; format: ADME, organism-based; conditions: in vivo
[33] = test system: Mus musculus; assay: Invivo antitumor activity in transgenic mouse harboring EGFR L858R/T790M mutant assessed as reduction in nodule remnants in tumor at 25 mg/kg administered via gavage for 2 weeks by H&E staining based analysis; format: functional, organism-based
In short: as §1

[34] = target: Mitogen-activated protein kinase; ERK1/ERK2 (Homo sapiens) (UniProt P27361+P28482); assay: Inhibition of ERK1/2 phosphorylation in human NCI-H1975 cells at 0.01 to 1.0 uM incubated for 16 hrs by immunoblot analysis; format: cell-based; conditions: dose 0.01-1 µM
[35] = test system: Mus musculus; assay: Invivo antitumor activity in transgenic mouse harboring EGFR del19/T790M mutant assessed as reduction in small residual nodules in tumor at 25 mg/kg administered via gavage for 2 weeks by H&E staining based analysis; format: functional, organism-based
In short: as §1

[36] = test system: Mus musculus; assay: In vivo inhibition of EGFR phosphorylation in transgenic mouse harboring EGFR del E746_A750/T790M mutant at 2.5 to 25 mg/kg administered as two doses separated by 16 hours by immunoblot analysis; format: functional, organism-based; conditions: dose 2.5-25 mg/kg
In short: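 Transgenic mice gavaged with compound in 10% 1-methyl-2-pyrrolidinone:90% PEG-300 vehicle; phosphorylation assessed in tissue by immunoblotting per standard protocols.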

Sequence of Serine/threonine-protein kinase PLK4 (O00444 whole entry): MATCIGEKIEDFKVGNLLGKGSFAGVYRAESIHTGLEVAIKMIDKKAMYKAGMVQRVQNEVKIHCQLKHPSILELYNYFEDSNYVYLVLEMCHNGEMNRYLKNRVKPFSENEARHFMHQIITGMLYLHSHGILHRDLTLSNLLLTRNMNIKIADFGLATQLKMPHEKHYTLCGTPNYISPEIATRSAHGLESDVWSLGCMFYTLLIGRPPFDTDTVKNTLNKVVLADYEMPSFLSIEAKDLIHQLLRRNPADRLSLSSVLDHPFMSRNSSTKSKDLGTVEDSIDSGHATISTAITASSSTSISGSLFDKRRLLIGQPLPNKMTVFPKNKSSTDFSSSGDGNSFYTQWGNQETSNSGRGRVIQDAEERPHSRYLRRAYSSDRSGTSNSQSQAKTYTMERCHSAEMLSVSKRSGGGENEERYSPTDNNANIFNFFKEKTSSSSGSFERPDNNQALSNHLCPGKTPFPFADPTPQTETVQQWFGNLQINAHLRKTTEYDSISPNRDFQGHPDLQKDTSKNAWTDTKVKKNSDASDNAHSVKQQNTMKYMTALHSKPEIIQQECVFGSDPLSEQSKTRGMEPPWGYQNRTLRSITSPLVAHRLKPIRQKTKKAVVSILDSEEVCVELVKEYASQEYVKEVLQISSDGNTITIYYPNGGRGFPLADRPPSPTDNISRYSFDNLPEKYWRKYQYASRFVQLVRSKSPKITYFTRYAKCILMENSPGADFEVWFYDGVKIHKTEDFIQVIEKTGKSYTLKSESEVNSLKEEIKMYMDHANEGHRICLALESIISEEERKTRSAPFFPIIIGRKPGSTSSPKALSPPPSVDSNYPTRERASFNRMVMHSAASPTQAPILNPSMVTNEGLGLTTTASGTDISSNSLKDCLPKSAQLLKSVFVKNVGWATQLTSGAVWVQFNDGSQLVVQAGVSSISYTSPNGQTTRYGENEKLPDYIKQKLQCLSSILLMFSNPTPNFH
Sequence of Tyrosine-protein kinase Tec (Homo sapiens) (P42680 whole entry, looked up): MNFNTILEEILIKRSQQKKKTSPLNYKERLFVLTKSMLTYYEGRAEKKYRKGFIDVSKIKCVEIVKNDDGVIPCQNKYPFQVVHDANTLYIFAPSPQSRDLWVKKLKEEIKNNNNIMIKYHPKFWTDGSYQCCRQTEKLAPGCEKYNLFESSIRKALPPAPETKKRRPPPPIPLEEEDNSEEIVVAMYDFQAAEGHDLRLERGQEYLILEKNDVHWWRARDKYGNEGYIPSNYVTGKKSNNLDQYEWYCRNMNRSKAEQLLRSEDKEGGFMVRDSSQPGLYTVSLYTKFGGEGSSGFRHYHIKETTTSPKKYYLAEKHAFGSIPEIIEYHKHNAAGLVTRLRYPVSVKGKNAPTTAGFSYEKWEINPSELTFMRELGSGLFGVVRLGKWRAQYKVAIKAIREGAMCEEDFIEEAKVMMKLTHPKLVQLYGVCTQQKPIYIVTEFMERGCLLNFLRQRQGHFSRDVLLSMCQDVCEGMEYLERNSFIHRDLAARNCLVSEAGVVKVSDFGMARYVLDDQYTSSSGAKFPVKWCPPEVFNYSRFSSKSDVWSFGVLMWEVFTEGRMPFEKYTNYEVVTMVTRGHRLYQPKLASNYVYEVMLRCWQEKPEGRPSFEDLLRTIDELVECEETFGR
Sequence of Cytoplasmic tyrosine-protein kinase BMX (Homo sapiens) (P51813 whole entry): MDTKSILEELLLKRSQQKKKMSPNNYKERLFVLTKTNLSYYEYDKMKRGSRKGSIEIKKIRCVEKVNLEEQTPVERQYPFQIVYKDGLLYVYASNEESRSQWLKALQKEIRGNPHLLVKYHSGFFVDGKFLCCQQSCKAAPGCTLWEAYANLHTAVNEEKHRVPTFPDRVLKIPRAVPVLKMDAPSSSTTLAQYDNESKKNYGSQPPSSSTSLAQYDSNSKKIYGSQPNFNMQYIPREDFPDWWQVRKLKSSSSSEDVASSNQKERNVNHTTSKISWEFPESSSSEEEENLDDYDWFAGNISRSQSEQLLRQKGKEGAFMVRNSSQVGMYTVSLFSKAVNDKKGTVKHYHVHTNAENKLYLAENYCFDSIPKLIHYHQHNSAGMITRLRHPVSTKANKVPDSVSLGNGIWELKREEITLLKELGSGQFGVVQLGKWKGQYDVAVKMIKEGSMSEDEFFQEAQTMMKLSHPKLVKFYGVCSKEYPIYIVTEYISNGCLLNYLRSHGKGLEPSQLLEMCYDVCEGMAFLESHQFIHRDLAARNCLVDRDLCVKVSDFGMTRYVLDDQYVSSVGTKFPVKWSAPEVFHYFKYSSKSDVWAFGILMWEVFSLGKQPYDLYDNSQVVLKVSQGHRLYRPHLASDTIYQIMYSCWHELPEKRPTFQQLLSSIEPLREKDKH
Sequence of NUAK family SNF1-like kinase 1 (O60285 whole entry): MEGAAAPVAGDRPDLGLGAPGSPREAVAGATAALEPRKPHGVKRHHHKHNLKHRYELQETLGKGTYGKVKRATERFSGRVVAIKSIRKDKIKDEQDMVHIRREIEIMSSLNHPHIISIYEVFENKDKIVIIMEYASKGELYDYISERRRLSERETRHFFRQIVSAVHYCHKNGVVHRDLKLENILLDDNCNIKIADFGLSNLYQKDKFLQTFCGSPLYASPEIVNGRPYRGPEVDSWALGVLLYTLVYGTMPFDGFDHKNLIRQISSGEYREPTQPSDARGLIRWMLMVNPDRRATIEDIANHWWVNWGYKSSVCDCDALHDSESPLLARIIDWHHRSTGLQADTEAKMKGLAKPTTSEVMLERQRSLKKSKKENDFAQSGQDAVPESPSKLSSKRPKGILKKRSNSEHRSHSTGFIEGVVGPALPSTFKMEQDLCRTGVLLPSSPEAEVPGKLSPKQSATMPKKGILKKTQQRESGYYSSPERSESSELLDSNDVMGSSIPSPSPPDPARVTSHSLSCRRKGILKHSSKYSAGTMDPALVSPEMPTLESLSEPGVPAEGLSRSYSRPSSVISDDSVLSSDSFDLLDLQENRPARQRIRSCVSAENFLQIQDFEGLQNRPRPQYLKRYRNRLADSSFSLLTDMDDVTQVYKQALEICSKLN
Sequence of Mitogen-activated protein kinase; ERK1/ERK2 (Homo sapiens) (P27361 whole entry, looked up): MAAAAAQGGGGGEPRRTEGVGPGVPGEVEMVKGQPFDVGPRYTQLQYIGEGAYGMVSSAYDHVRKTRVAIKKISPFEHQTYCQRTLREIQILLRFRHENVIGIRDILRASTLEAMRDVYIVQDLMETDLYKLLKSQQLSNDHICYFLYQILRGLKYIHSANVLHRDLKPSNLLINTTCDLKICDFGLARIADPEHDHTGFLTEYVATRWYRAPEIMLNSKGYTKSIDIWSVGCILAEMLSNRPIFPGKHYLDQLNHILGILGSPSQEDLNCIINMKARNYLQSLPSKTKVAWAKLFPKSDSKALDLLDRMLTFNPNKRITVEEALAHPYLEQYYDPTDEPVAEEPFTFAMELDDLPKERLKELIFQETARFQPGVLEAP
Sequence of Mitogen-activated protein kinase; ERK1/ERK2 (Homo sapiens) (P28482 whole entry, looked up): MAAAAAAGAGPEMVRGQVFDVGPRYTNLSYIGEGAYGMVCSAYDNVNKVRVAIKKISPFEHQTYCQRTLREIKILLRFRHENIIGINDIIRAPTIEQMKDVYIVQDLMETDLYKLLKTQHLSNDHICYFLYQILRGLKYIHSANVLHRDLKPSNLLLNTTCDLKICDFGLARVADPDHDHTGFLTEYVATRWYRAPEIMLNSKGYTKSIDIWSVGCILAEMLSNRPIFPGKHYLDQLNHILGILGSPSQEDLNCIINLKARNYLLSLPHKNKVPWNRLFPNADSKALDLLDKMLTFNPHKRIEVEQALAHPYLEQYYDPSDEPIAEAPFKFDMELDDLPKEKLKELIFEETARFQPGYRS
Sequence of Tyrosine-protein kinase Blk (P51451 whole entry): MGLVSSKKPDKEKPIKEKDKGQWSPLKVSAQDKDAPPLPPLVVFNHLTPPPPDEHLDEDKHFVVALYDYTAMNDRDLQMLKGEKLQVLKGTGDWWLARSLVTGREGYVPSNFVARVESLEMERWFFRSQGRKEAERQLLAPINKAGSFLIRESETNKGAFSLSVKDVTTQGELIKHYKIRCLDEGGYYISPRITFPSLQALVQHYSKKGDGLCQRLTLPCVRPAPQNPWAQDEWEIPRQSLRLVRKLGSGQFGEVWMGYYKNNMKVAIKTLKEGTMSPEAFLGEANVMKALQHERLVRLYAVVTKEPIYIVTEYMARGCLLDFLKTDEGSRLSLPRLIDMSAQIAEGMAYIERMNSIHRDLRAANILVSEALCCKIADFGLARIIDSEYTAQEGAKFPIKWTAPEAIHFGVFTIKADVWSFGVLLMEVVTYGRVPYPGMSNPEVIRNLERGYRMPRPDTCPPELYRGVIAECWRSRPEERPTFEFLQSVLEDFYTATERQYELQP
Sequence of Tyrosine-protein kinase ITK/TSK (Q08881 whole entry): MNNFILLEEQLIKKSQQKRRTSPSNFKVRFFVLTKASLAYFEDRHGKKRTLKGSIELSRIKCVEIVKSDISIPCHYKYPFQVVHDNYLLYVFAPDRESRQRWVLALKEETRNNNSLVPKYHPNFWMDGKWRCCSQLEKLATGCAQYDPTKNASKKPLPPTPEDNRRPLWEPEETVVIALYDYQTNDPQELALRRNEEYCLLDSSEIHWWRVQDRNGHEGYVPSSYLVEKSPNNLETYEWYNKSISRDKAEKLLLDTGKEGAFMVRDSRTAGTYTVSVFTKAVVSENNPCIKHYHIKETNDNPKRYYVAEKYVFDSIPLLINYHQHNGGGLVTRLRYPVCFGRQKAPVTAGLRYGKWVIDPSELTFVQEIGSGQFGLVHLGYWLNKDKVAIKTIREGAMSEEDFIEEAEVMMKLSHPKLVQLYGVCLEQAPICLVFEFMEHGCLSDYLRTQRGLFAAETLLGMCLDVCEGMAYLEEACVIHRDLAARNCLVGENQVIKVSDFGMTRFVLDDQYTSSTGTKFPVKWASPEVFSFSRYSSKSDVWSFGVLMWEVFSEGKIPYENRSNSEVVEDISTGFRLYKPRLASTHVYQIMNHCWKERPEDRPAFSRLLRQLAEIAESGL

With `C=CC(=O)Nc1cccc(Oc2nc(Nc3ccc(N4CCN(C)CC4)cc3OC)ncc2Cl)c1` the IC50 [1] was 157 nM, the Kd [2] was 91 nM and the AUC(0-inf) [3] was 2400 ng·h/mL. The Kd [4] was 43 nM, the concentration at 2 h [5] was 80.4 ng/mL and the IC50 [6] was 47 nM. The inhibition [7] was “Active”, the bioavailability [8] was 24.5% and the Activity [9] was “Active”. The Activity [10] was “Non-Toxic”, the Activity [11] was “Active” and the inhibition [12] was “Active”. It also gave an IC50 [13] of 89 nM, a concentration at 1 h [14] of 228 ng/mL and a Kd [15] of 220 nM. For the same compound, the clearance [16] was 17.1 mL/min/kg, the concentration at 4 h [17] was 49.1 ng/mL and the concentration at 0.5 h [18] was 397 ng/mL. For the same compound, the Activity [19] was “Non-Toxic”, the AUC(0-t) [20] was 956 ng·h/mL and the Activity [21] was “Active”. For the same compound, the IC50 [22] was greater than 3.3 µM, the Cmax [23] was 429 ng/mL and the concentration at 24 h [24] was 0.82 ng/mL. The Activity [25] was “Active”, the inhibition [26] was “Active” and the Tmax [27] was 15 min. The Kd [28] was 33 nM, the Kd [29] was 100 nM and the Activity [30] was “Non-Toxic”. For the same compound, the Activity [31] was “inactive”, the half-life [32] was 106 min and the Activity [33] was “Active”. The inhibition [34] was “Active”, the Activity [35] was “Active” and the inhibition [36] was “Active”.
